ChEMBL document CHEMBL4765405, “Design, synthesis and biological activities of novel pleuromutilin derivatives with a substituted triazole moiety as potent antibacterial agents” (Eur J Med Chem, 2020)
≈ marks a conversion by molar mass, not a printed value. Calls of active or inactive are those of the source. The calls are words filed in the database; no cut-off is given here.

Key:
Staphylococcus aureus [1] = assay: Antibacterial activity against methicillin-resistant Staphylococcus aureus ATCC 43300 infected in ICR/Swiss mouse systemic infection model assessed as survival rate at 30 mg/kg, ip after 7 days relative to control; format: functional; conditions: ATCC 43300, ip, 168 h, time 7 day
Method in brief: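 MRSA systemic infection model in mice. Dose 30 mg/kg with tiamulin as comparator and an untreated infected control. Survival was recorded after 7 days of administration.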

Staphylococcus aureus [2] = assay: Bactericidal activity against methicillin-resistant Staphylococcus aureus ATCC 43300 assessed as reduction in bacterial growth at MIC concentration preincubated up to 24 hrs followed by subculturing and measured after 20 hrs by time-kill assay; format: functional, organism-based; conditions: time hrs <=44
Staphylococcus aureus [3] = assay: Antibacterial activity against Staphylococcus aureus 144 after 24 hrs by CLSI based broth micro dilution method; format: functional
Method in brief: (§1)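 Broth microdilution run per CLSI. MRSA ATCC 43300 served as the QC strain, with the CLSI QC range as reference. S. aureus AD3 and 144 are clinical isolates from Guangdong Province. Pleuromutilin and tiamulin were run as reference drugs.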

Staphylococcus aureus [4] = assay: Antibacterial activity against Staphylococcus aureus ATCC 29213 after 24 hrs by CLSI based broth micro dilution method; format: functional; method in brief: as §1
Staphylococcus aureus [5] = assay: Antibacterial activity against methicillin-resistant Staphylococcus aureus ATCC 43300 assessed as post antibacterial effect at 4 time of MIC concentration preincubated for 2 hrs followed by compound washout further incubated with fresh medium and measured for 6 hrs; format: functional
Escherichia coli [6] = assay: Antibacterial activity against Escherichia coli ATCC 25922 after 24 hrs by CLSI based broth micro dilution method; format: functional
Method in brief: (§2)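 CLSI broth microdilution MIC against S. aureus ATCC 43300 (MRSA), ATCC 29213, clinical isolates AD3 and 144 (Guangdong Province), and E. coli ATCC 25922; ATCC 43300 served as QC strain, with the CLSI quality control range as reference.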

Staphylococcus aureus [7] = assay: Antibacterial activity against methicillin-resistant Staphylococcus aureus ATCC 43300 assessed as post antibacterial effect at 2 time of MIC concentration preincubated for 2 hrs followed by compound washout further incubated with fresh medium and measured for 6 hrs; format: functional
Escherichia coli [8] = assay: Bactericidal activity against Escherichia coli ATCC 25922 preincubated 16 to 20 hrs followed by subculturing and measured after over night; format: functional
Method in brief: (§3)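 MBC by CLSI broth microdilution on the same strain panel: S. aureus ATCC 43300, ATCC 29213, clinical isolates AD3 and 144, E. coli ATCC 25922; ATCC 43300 served as QC strain.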

Staphylococcus aureus [9] = assay: Bactericidal activity against Staphylococcus aureus AD3 preincubated 16 to 20 hrs followed by subculturing and measured after over night; format: functional; method in brief: as §3
Staphylococcus aureus [10] = assay: Bactericidal activity against methicillin-resistant Staphylococcus aureus ATCC 43300 preincubated 16 to 20 hrs followed by subculturing and measured after over night; format: functional
Method in brief: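 MBC determined by the CLSI broth microdilution method against MRSA ATCC 43300, with ATCC 43300 also serving as the QC strain. Pleuromutilin and tiamulin were reference drugs.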

Staphylococcus aureus [11] = assay: Antibacterial activity against methicillin-resistant Staphylococcus aureus ATCC 43300 infected in ICR/Swiss mouse model of neutropenic thigh infection assessed as reduction in bacterial load at 20 mg/kg, iv and measured after 24 hrs; format: functional
Method in brief: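 Mice made neutropenic by intraperitoneal cyclophosphamide; the negative control group received 0.9% saline intraperitoneally. Thigh muscle was inoculated with about 10^7 CFU/mL MRSA. Dose 20 mg/kg, with tiamulin as comparator and an untreated control. Read-out was thigh bacterial load (log10 CFU/g), n = 6/group.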

[12] = Ratio of MBC for bactericidal activity against methicillin-resistant Staphylococcus aureus ATCC 43300 to MIC for antibacterial activity against methicillin-resistant Staphylococcus aureus ATCC 4330; format: functional
Staphylococcus aureus [13] = assay: Bactericidal activity against Staphylococcus aureus ATCC 29213 preincubated 16 to 20 hrs followed by subculturing and measured after over night; format: functional; method in brief: as §3
Cytochrome P450 3A4 = Cytochrome P450 3A4 (Homo sapiens, UniProt P08684); assay: Inhibition of CYP3A4 in human liver microsomes using testosterone as substrate preincubated for 5 mins followed by NADPH addition and measured after 5 mins by LC-MS/MS analysis; format: ADME
Sequence of Cytochrome P450 3A4 (P08684 whole entry): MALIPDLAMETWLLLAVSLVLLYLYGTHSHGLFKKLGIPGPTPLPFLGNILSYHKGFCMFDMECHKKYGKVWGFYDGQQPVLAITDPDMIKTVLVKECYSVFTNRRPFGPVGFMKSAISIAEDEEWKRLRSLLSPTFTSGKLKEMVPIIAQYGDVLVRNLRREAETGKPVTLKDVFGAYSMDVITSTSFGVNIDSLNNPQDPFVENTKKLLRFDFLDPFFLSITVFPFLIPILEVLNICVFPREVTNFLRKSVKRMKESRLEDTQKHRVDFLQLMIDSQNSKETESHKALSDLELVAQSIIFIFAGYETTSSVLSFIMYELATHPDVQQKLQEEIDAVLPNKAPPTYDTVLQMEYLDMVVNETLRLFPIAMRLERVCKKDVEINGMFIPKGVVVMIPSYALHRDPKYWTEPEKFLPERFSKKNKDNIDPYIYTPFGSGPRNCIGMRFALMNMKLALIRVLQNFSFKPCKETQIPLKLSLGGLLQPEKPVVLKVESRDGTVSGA

Staphylococcus aureus [14] = assay: Antibacterial activity against Staphylococcus aureus AD3 after 24 hrs by CLSI based broth micro dilution method; format: functional; method in brief: as §2
Staphylococcus aureus [15] = assay: Bactericidal activity against Staphylococcus aureus 144 preincubated 16 to 20 hrs followed by subculturing and measured after over night; format: functional; method in brief: as §3
Staphylococcus aureus [16] = assay: Antibacterial activity against methicillin-resistant Staphylococcus aureus ATCC 43300 after 24 hrs by CLSI based broth micro dilution method; format: functional; method in brief: as §1
RAW264.7 = assay: Cytotoxicity against mouse RAW264.7 cells assessed as reduction in cell viability at 8 ug/ml after 16 hrs by MTT assay; format: cell-based; conditions: raw264.7, 16 h, dose 8 µg/ml
Method in brief: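 RAW 264.7 macrophage viability read by MTT assay after exposure at 8 μg/mL.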

Staphylococcus aureus [17] = assay: Bactericidal activity against methicillin-resistant Staphylococcus aureus ATCC 43300 assessed as reduction in bacterial growth at > 4 time of MIC concentration preincubated up to 24 hrs followed by subculturing and measured after 20 hrs by time-kill assay; format: functional; set-up: scale not given: the % may be the effect or the level left; conditions: time hrs <=44
Staphylococcus aureus [18] = assay: Bactericidal activity against methicillin-resistant Staphylococcus aureus ATCC 43300 assessed as reduction in bacterial growth at > 8 time of MIC concentration preincubated up to 24 hrs followed by subculturing and measured after 20 hrs by time-kill assay; format: functional, organism-based; conditions: time hrs <=44
[19] = Inhibition of CYP450 (unknown origin); format: ADME, Homo sapiens

| SMILES | MIC (Staphylococcus aureus [3]) [µg/mL] | MIC (Staphylococcus aureus [4]) [µg/mL] | MIC (Escherichia coli [6]) [µg/mL] | MBC (Escherichia coli [8]) [µg/mL] | MBC (Staphylococcus aureus [9]) [µg/mL] | MBC (Staphylococcus aureus [10]) [µg/mL] | Ratio [12] | MBC (Staphylococcus aureus [13]) [µg/mL] | MIC (Staphylococcus aureus [14]) [µg/mL] | MBC (Staphylococcus aureus [15]) [µg/mL] | MIC (Staphylococcus aureus [16]) [µg/mL] | other results |
| --- | --- | --- | --- | --- | --- | --- | --- | --- | --- | --- | --- | --- |
| C=C[C@]1(C)C[C@@H](OC(=O)CSc2ccccc2NC(=O)Cn2cc(CN(C)C)nn2)[C@]2(C)[C@H](C)CC[C@]3(CCC(=O)[C@H]32)[C@@H](C)[C@@H]1O | 0.5 (≈ 0.767 µM) | 0.25 (≈ 0.384 µM) | > 32 | > 32 | 0.5 (≈ 0.767 µM) | 0.5 (≈ 0.767 µM) | 1 | 0.25 (≈ 0.384 µM) | 0.25 (≈ 0.384 µM) | 0.5 (≈ 0.767 µM) | 0.25 (≈ 0.384 µM) | survival at 30 mg/kg (Staphylococcus aureus [1]): 50%; Activity (Staphylococcus aureus [2]): Active; PAE (Staphylococcus aureus [5]): 2.74 h; PAE (Staphylococcus aureus [7]): 2.03 h; Activity (Staphylococcus aureus [11]): 1.71 log10CFU/g; IC50 (Cytochrome P450 3A4): 6.15 µM; Activity (RAW264.7): Non-Toxic; Activity (Staphylococcus aureus [17]): 99.9% |
| C=C[C@]1(C)C[C@@H](OC(=O)CSCCN(CC)CC)[C@]2(C)[C@H](C)CC[C@]3(CCC(=O)[C@H]32)[C@@H](C)[C@@H]1O [TIAMULIN] | 1 (≈ 2.03 µM) | 0.5 (≈ 1.01 µM) |  |  | 2 (≈ 4.05 µM) | 1 (≈ 2.03 µM) |  | 1 (≈ 2.03 µM) | 1 (≈ 2.03 µM) | 2 (≈ 4.05 µM) | 0.5 (≈ 1.01 µM) | survival at 30 mg/kg (Staphylococcus aureus [1]): 20%; PAE (Staphylococcus aureus [5]): 2.04 h; PAE (Staphylococcus aureus [7]): 1.65 h; Activity (Staphylococcus aureus [11]): 0.77 log10CFU/g |
| C=C[C@]1(C)C[C@@H](OC(=O)CSc2ccccc2NC(=O)Cn2cc(CN3CCN(c4ccc([N+](=O)[O-])cc4)CC3)nn2)[C@]2(C)[C@H](C)CC[C@]3(CCC(=O)[C@H]32)[C@@H](C)[C@@H]1O | 0.25 (≈ 0.307 µM) | 0.125 (≈ 0.154 µM) | > 32 | > 32 | 0.5 (≈ 0.614 µM) | 0.25 (≈ 0.307 µM) | 1 | 0.125 (≈ 0.154 µM) | 0.25 (≈ 0.307 µM) | 0.25 (≈ 0.307 µM) | 0.125 (≈ 0.154 µM) | Activity (Staphylococcus aureus [18]): Active |
| C=C[C@]1(C)C[C@@H](OC(=O)CSc2ccccc2NC(=O)Cn2cc(CN3CCN(c4cccc([N+](=O)[O-])c4)CC3)nn2)[C@]2(C)[C@H](C)CC[C@]3(CCC(=O)[C@H]32)[C@@H](C)[C@@H]1O | 0.25 (≈ 0.307 µM) | 0.25 (≈ 0.307 µM) | > 32 | > 32 | 0.5 (≈ 0.614 µM) | 0.25 (≈ 0.307 µM) | 1 | 0.25 (≈ 0.307 µM) | 0.25 (≈ 0.307 µM) | 0.5 (≈ 0.614 µM) | 0.125 (≈ 0.154 µM) | Activity (Staphylococcus aureus [18]): Active |
| C=C[C@]1(C)C[C@@H](OC(=O)CSc2ccccc2NC(=O)Cn2cc(CN(CC)CC)nn2)[C@]2(C)[C@H](C)CC[C@]3(CCC(=O)[C@H]32)[C@@H](C)[C@@H]1O | 0.5 (≈ 0.735 µM) | 0.25 (≈ 0.368 µM) | > 32 | > 32 | 1 (≈ 1.47 µM) | 0.5 (≈ 0.735 µM) | 1 | 0.25 (≈ 0.368 µM) | 0.5 (≈ 0.735 µM) | 0.5 (≈ 0.735 µM) | 0.25 (≈ 0.368 µM) | Activity (Staphylococcus aureus [2]): Active; PAE (Staphylococcus aureus [5]): 1.84 h; PAE (Staphylococcus aureus [7]): 1.81 h; Activity (Staphylococcus aureus [17]): 99.9% |
| CC[C@]1(C)C[C@@H](OC(=O)CSc2nnc(N)[nH]2)[C@]2(C)[C@H](C)CC[C@]3(CCC(=O)[C@H]32)[C@@H](C)[C@@H]1O [AZAMULIN] |  |  |  |  |  |  |  |  |  |  |  | IC50 [19]: 0.12 µM |
| C=C[C@]1(C)C[C@@H](OC(=O)CSc2ccccc2NC(=O)Cn2cc(CN3CCC(O)CC3)nn2)[C@]2(C)[C@H](C)CC[C@]3(CCC(=O)[C@H]32)[C@@H](C)[C@@H]1O | 1 (≈ 1.41 µM) | 1 (≈ 1.41 µM) | > 32 | > 32 | 1 (≈ 1.41 µM) | 2 (≈ 2.83 µM) | 1 | 1 (≈ 1.41 µM) | 1 (≈ 1.41 µM) | 2 (≈ 2.83 µM) | 1 (≈ 1.41 µM) |  |
| C=C[C@]1(C)C[C@@H](OC(=O)CSc2ccccc2NC(=O)Cn2cc(CN3CCN(c4ccccc4F)CC3)nn2)[C@]2(C)[C@H](C)CC[C@]3(CCC(=O)[C@H]32)[C@@H](C)[C@@H]1O | 1 (≈ 1.27 µM) | 0.5 (≈ 0.635 µM) | > 32 | > 32 | 1 (≈ 1.27 µM) | 2 (≈ 2.54 µM) | 1 | 1 (≈ 1.27 µM) | 0.5 (≈ 0.635 µM) | 1 (≈ 1.27 µM) | 1 (≈ 1.27 µM) |  |
| C=C[C@]1(C)C[C@@H](OC(=O)CSc2ccccc2NC(=O)Cn2cc(CN3CCN(c4ccccc4OC)CC3)nn2)[C@]2(C)[C@H](C)CC[C@]3(CCC(=O)[C@H]32)[C@@H](C)[C@@H]1O | 1 (≈ 1.25 µM) | 1 (≈ 1.25 µM) | > 32 | > 32 | 2 (≈ 2.5 µM) | 1 (≈ 1.25 µM) | 1 | 2 (≈ 2.5 µM) | 1 (≈ 1.25 µM) | 4 (≈ 5.01 µM) | 0.5 (≈ 0.626 µM) |  |
| C=C[C@]1(C)C[C@@H](OC(=O)CSc2ccccc2NC(=O)Cn2cc(CN3CCN(c4cccc(Cl)c4)CC3)nn2)[C@]2(C)[C@H](C)CC[C@]3(CCC(=O)[C@H]32)[C@@H](C)[C@@H]1O | 2 (≈ 2.49 µM) | 1 (≈ 1.24 µM) | > 32 | > 32 | 2 (≈ 2.49 µM) | 4 (≈ 4.98 µM) | 1 | 1 (≈ 1.24 µM) | 2 (≈ 2.49 µM) | 4 (≈ 4.98 µM) | 2 (≈ 2.49 µM) |  |
| C=C[C@]1(C)C[C@@H](OC(=O)CSc2ccccc2NC(=O)Cn2cc(CN3CCN(c4ccccc4O)CC3)nn2)[C@]2(C)[C@H](C)CC[C@]3(CCC(=O)[C@H]32)[C@@H](C)[C@@H]1O | 1 (≈ 1.27 µM) | 1 (≈ 1.27 µM) | > 32 | > 32 | 2 (≈ 2.55 µM) | 1 (≈ 1.27 µM) | 1 | 1 (≈ 1.27 µM) | 1 (≈ 1.27 µM) | 2 (≈ 2.55 µM) | 0.5 (≈ 0.637 µM) |  |
